ChEMBL document CHEMBL4270555, “Synthesis and biological evaluation of magnolol derivatives as melatonergic receptor agonists with potential use in depression” (Eur J Med Chem, 2018)
Active and inactive are the calls of the source. The calls are words filed in the database; no cut-off is given here.

What was measured:
[1] = (§1) Drug metabolism in Sprague-Dawley rat feces assessed as (2S,3S,4S,5R,6S)-3,4,5-trihydroxy-6-(5-(1-hydroxyallyl)-5'-(1-hydroxypropyl)-2'-((2S,3R,4S,5S,6R)-3,4,5-trihydroxy-6-(hydroxymethyl)tetrahydro-2H-pyran-2-yloxy)biphenyl-2-yloxy)tetrahydro-2H-pyran-2-carboxylic acid formation at 100 mg/kg, po by UPLC-IT-TOF-MS analysis; assay type: ADME, organism-based; details: in vivo
Method in brief: (§2)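 Rats (n = 6) housed in metabolic cages received 100.0 mg/kg orally; controls received 0.5% CMC-Na. Plasma, urine and faeces were collected and analyzed by LC-IT-TOF-MS on a C18 column at 30 °C. Gradient 5–100% acetonitrile with 0.05% formic acid over 18 min at 0.2 mL/min; positive and negative ion MS/MS.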

Rattus norvegicus [2] = test: Toxicity in Sprague-Dawley rat assessed as caustic injuries at 2000 mg/kg, po measured over 4 hrs; assay type: organism-based; details: in vivo
Method in brief: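 Following OECD 425, adult SD rats (180–220 g), six per group: vehicle (0.5% CMC-Na) controls, plus males and females given 2000 mg/kg orally. Watched continuously for 4 h for behaviour, breathing, cutaneous, sensory and gastrointestinal signs, then hourly to 24 h and every 6 h for the next 48 h.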

Rattus norvegicus [3] = test: Toxicity in Sprague-Dawley rat assessed as skin rashes at 2000 mg/kg, po measured over 4 hrs; assay type: organism-based; details: in vivo
Method in brief: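 Acute oral toxicity run per OECD 425 in adult SD rats (180–220 g). Six animals per group: vehicle control (0.5% CMC-Na, oral), male rats and female rats each dosed orally at 2000 mg/kg. Animals were watched continuously for the first 4 h for behavior, breathing, cutaneous signs (irritation, ulceration, caustic injury, skin rashes), sensory nervous and gastrointestinal effects. Later checks were hourly for 24 h, then every 6 h for 48 h.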

[4] = Drug metabolism in Sprague-Dawley rat feces assessed as (2S,3S,4S,5R,6S)-6-(5'-allyl-5-(1-hydroxyallyl)-2'-((2S,3R,4S,5S,6R)-3,4,5-trihydroxy-6-(hydroxymethyl)tetrahydro-2H-pyran-2-yloxy)biphenyl-2-yloxy)-3,4,5-trihydroxytetrahydro-2H-pyran-2-carboxylic acid formation at 100 mg/kg, po by UPLC-IT-TOF-MS analysis; assay type: ADME, organism-based; details: in vivo; method in brief: as §2
[5] = as §1, with “urine” for “feces”; assay type: ADME, organism-based; details: in vivo
Method in brief: (§3)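 Male/unspecified SD rats (n = 6) housed individually in metabolic cages, dosed orally at 100.0 mg/kg; controls given 0.5% CMC-Na orally. Plasma, urine and faeces collected. LC-IT-TOF-MS on C18 column at 30 °C, formic acid (0.05%) water/acetonitrile gradient 5–100% B over 18 min, 0.2 mL/min; positive and negative ion modes with automatic MS/MS.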

[6] = Drug metabolism in Sprague-Dawley rat plasma assessed as 5,5'-bis(1-hydroxyallyl)biphenyl-2,2'-diol formation at 100 mg/kg, po by UPLC-IT-TOF-MS analysis; assay type: ADME, organism-based; details: in vivo; method in brief: as §3
[7] = Drug metabolism in Sprague-Dawley rat feces assessed as (2R,2'R,3S,3'S,4S,4'S,5R,5'R,6S,6'S)-6,6'-(5,5'-diallylbiphenyl-2,2'-diyl)bis(oxy)bis(2-(hydroxymethyl)tetrahydro-2H-pyran-3,4,5-triol) formation at 100 mg/kg, po by UPLC-IT-TOF-MS analysis; assay type: ADME, organism-based; details: in vivo; method in brief: as §2
Mus musculus [8] = test: Increase in 4-hydroxy-3-methoxyphenylacetic acid level in Kunming mouse hypothalamus at 40 mg/kg, po treated for 7 days by HPLC-ECD analysis; assay type: functional, organism-based
Method in brief: (§4)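 Male Kunming mice (18–20 g) given vehicle or 40 mg/kg for 7 days, then killed by cervical dislocation. Frontal cortex, hippocampus, striatum, hypothalamus and thalamus dissected on ice, homogenized in ice-cold 0.2 M perchloric acid with 0.1 mM EDTA, centrifuged 15,000 rpm, 20 min, 4 °C. Supernatant analysed by HPLC-ECD at +0.50 V; phosphate/octanesulfonate mobile phase pH 3.0 with 12% methanol. Levels in ng/g, mean ± SEM.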

[9] = Drug metabolism in Sprague-Dawley rat urine assessed as 1-(5'-allyl-2'-hydroxy-6-((2S,3R,4S,5S,6R)-3,4,5-trihydroxy-6-(hydroxymethyl)tetrahydro-2H-pyran-2-yloxy)biphenyl-3-yl)prop-2-en-1-one formation at 100 mg/kg, po by UPLC-IT-TOF-MS analysis; assay type: ADME, organism-based; details: in vivo; method in brief: as §3
[10] = target: T1, Melatonin receptor type 1B (Homo sapiens) (UniProt P49286); test: Agonist activity at human MT2 receptor expressed in HEK293 cells at 1 mM after 24 hrs by Fluo-8 dye-based calcium assay relative to control; assay type: functional, cell-based
T1 sequence (whole entry): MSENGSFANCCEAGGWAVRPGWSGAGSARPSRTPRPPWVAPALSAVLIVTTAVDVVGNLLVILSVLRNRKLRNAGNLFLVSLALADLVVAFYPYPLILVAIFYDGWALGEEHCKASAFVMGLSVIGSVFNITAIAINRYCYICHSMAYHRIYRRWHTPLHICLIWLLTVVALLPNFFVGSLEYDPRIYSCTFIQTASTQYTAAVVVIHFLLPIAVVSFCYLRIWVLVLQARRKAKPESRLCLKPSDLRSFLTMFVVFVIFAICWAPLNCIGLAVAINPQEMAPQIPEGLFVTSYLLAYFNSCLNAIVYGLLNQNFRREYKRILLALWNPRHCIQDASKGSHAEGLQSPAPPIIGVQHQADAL
Method in brief: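 Fluo-8 calcium assay in HEK293 cells stably expressing human MT1 or MT2, seeded 4×10^4/well and incubated 24 h. Compounds tested at 1.00 mM, agomelatine positive control at 3.33 µM; fluorescence at ex 485/em 525 nm. Agonism expressed as mean ± SD, n = 3.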

Mus musculus [11] = test: Antidepressant activity in po dosed Kunming mouse assessed as decrease in immobility duration by forced swim test; assay type: functional, organism-based
Method in brief: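 Male Kunming mice (18–20 g) given 10, 20 or 40 mg/kg orally; fluoxetine and agomelatine 20 mg/kg as references. Each mouse swam 6 min in a cylinder (25 × 15 cm) holding 10 cm of water at 25 ± 1 °C. Immobility over the last 4 min was scored by video tracking; n = 10, mean ± SEM versus vehicle.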

Mus musculus [12] = test: Increase in ratio of 3,4-dihydroxyphenylacetic acid and 4-hydroxy-3-methoxyphenylacetic acid to dopamine level in Kunming mouse frontal cortex at 40 mg/kg, po treated for 7 days by HPLC-ECD analysis; assay type: functional, organism-based; method in brief: as §4
[13] = as §1, with “plasma” for “feces”; assay type: ADME, organism-based; details: in vivo; method in brief: as §2
Mus musculus [14] = test: Toxicity in Kunming mouse assessed as effect in spontaneous locomotor activity by measuring total distance travelled at 10 to 40 mg/kg, po by open field test; assay type: organism-based; details: in vivo
Method in brief: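 Male Kunming mice, 18–20 g, group-housed at 22 ± 2 °C on 12 h light/dark, given oral doses of 10, 20 or 40 mg/kg before behavioural testing. Each animal placed in the centre of a black open-field box (24 × 24 × 40 cm) for 30 s adaptation, then explored freely for 6 min. Line crossings and distance recorded. Mean ± SEM, n = 10.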

With C=CCc1ccc(O)c(-c2cc(CC=C)ccc2O[C@@H]2O[C@H](CO)[C@@H](O)[C@H](O)[C@H]2O)c1 as the compound, how does the Drug metabolism [1] read?
The Drug metabolism was “Metabolite_Detected”.

And the Activity (Rattus norvegicus [2])?
Its Activity is “Non-Toxic”.

What about the Activity (Rattus norvegicus [3]) of the same compound?
Its Activity is “Non-Toxic”.

What about the Drug metabolism [4] of the same compound?
The Drug metabolism was “Metabolite_Detected”.

What about the Drug metabolism [5] of the same compound?
The Drug metabolism was “Metabolite_Detected”.

And the Drug metabolism [6]?
Its Drug metabolism is “Metabolite_Notdetected”.

And the Drug metabolism [7]?
The Drug metabolism was “Metabolite_Detected”.

And the Activity (Mus musculus [8])?
Its Activity is “Active”.

And the Drug metabolism [9]?
The Drug metabolism was “Metabolite_Detected”.

What about the Activity [10] of the same compound?
The Activity was 151%.

What about the Activity (Mus musculus [11]) of the same compound?
Its Activity is “Dose-dependent effect”.

What about the Activity (Mus musculus [12]) of the same compound?
The Activity was “Active”.

What about the Drug metabolism [13] of the same compound?
The Drug metabolism was “Metabolite_Notdetected”.

What about the Activity (Mus musculus [14]) of the same compound?
Its Activity is “Non-Toxic”.
